What all share (assay type): functional, organism-based
Test [1] relates to Human betaherpesvirus 5. Briefly: Antiviral activity against Human CMV T2293 in HFF cells by PRA. The note with it: Human betaherpesvirus 5, T2293, HFF.
Test [2] relates to Human betaherpesvirus 5. Nature of the test: Antiviral activity against Human CMV T2287 in MRC5 cells by PRA. The following applies: Human betaherpesvirus 5, T2287, MRC5. The method in brief: (§1)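 Plaque reduction in human lung MRC-5 fibroblasts, 80 to 100% confluent, infected with 50 PFU cell-free virus. Plates centrifuged 600 × g for 30 min, then 1 h at 37°C, 5% CO2. Inoculum removed; grown in duplicate with 0.625–160 μM GCV, 6.25–1,600 μM FOS or 0.0625–16 μM CDV in 0.8% carboxymethyl cellulose medium. Plaques counted at 7 days for IC50. Repeated 8–11 times; mean and SD.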

The subject of test [3] is Human betaherpesvirus 5. Nature of the test: Antiviral activity against Human CMV T2293 in HFF cells by SEAP assay. The following applies: Human betaherpesvirus 5, T2293, HFF. Put shortly: (§2)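 Cell-free stocks of AD169-derived recombinant viruses were inoculated at MOI 0.01 to 0.03 onto human foreskin fibroblasts. Cultures were grown without drug or with twofold increasing concentrations of GCV, FOS or CDV for 7 days. Supernatant SEAP activity was then measured. IC50 was derived by linear regression. Values are means and standard deviations of 7 to 23 replicate experiments.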

Test [4] relates to Human betaherpesvirus 5. Nature of the test: Antiviral activity against Human CMV T2233 in HFF cells by SEAP assay. The note with it: Human betaherpesvirus 5, T2233, HFF. Put shortly: as §2
For test [5], the system named is Human betaherpesvirus 5. Nature of the test: Antiviral activity against Human CMV T2211 in HFF cells by SEAP assay. The following applies: Human betaherpesvirus 5, T2211, HFF. Put shortly:
as §2

Test [6] deals with Human betaherpesvirus 5. Nature of the test: Antiviral activity against Human CMV T2311 in HFF cells by PRA. The note with it: Human betaherpesvirus 5, T2311, HFF.
The subject of test [7] is Human betaherpesvirus 5. Briefly: Antiviral activity against Human CMV AD169 in HFF cells by PRA. The note with it: Human betaherpesvirus 5, AD169, HFF.
The subject of test [8] is Human betaherpesvirus 5. Nature of the test: Antiviral activity against Human CMV Towne in MRC5 cells by PRA. The following applies: Human betaherpesvirus 5, Towne. Put shortly:
as §1

Test [9] concerns Human betaherpesvirus 5. Nature of the test: Antiviral activity against Human CMV T2296 in MRC5 cells by PRA. The following applies: Human betaherpesvirus 5, T2296, MRC5. Put shortly:
as §1

In test [10] the test system is Human betaherpesvirus 5. Briefly: Antiviral activity against Human CMV T2291 in HFF cells by SEAP assay. The note with it: Human betaherpesvirus 5, T2291, HFF. The method in brief:
as §2

Test [11] concerns Human betaherpesvirus 5. Nature of the test: Antiviral activity against Human CMV T2241 in HFF cells by SEAP assay. The note with it: Human betaherpesvirus 5, T2241, HFF. The method in brief:
as §2

For test [12], the system named is Human betaherpesvirus 5. Nature of the test: Antiviral activity against Human CMV T2291 in HFF cells by PRA. The following applies: Human betaherpesvirus 5, T2291, HFF.
Test [13] deals with Human betaherpesvirus 5. Nature of the test: Antiviral activity against Human CMV T2311 in HFF cells by SEAP assay. The following applies: Human betaherpesvirus 5, T2311, HFF. The method in brief: as §2

SMILES strings stand for the structures.

What is called IC50 is the concentration that inhibits the measured activity by half. On to `Nc1ccn(C[C@@H](CO)OCP(=O)(O)O)c(=O)n1` [CIDOFOVIR], for which the IC50 in [1] came to 4.9 µM; in test [2], 1.8 µM; in test [3], 5.2 µM; in test [4], 0.3 µM; in test [5], 0.2 µM; in test [6], 8.9 µM. The IC50 in [7] turned out to be 0.9 µM; in test [8], 0.3 µM; in [9], 0.6 µM; in [10], 0.7 µM; in test [11], 0.3 µM; in test [12] it was 3.3 µM. Besides, half-maximal inhibition in test [13] (IC50) required 4.7 µM.

For `O=C(O)P(=O)(O)O` [FOSCARNET], the IC50 in test [1] was 122 µM; in [2], 486 µM; in test [3], 32 µM; in test [4], 45 µM; in test [5], 41 µM; in test [6], 732 µM. Besides, the IC50 in test [7] came out at 78 µM; in [8], 62.8 µM; in test [9] it was 63.4 µM; in [10], 274 µM; in test [11] it was 42 µM; in [12], 431 µM. The compound also showed an IC50 in [13] of 308 µM.

On to `Nc1nc2c(ncn2COC(CO)CO)c(=O)[nH]1` [GANCICLOVIR], for which the IC50 in [1] turned out to be 10 µM; in test [2], 30.1 µM; in test [3], 5.6 µM; in [4], 1.4 µM; in [6], 12.4 µM; in [7], 1.9 µM. The IC50 in test [8] came to 4.9 µM; in test [9] it was 5.4 µM; in test [10] it was 7.1 µM; in test [11], 1.4 µM; in [12] it was 4.1 µM; in test [13], 30.2 µM.

(Values after ChEMBL document CHEMBL1142135, “Multidrug resistance conferred by novel DNA polymerase mutations in human cytomegalovirus isolates” (Antimicrob Agents Chemother, 2007).)
